Converted amounts (≈) assume the structure as drawn. The source made the active and inactive calls. The rule behind the calls is not given here.
What was measured:
[1] = Cytotoxicity against human HepG2 cells after 72 hrs by MTT assay; format: cell-based
Summary of the method: (§1)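 MTT assay on RD (rhabdomyosarcoma), HepG2 and HeLa cell lines. CC50 is the concentration that cut cell viability by 50% relative to 0.1% DMSO-treated mock-control cells. Values are mean and SD of three independent experiments.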

[2] = Selectivity index, ratio of CC50 for human HepG2 cells to EC50 for Coxsackievirus B5 infected in human HepG2 cells; format: toxicity, cell-based; settings: read-out: Ratio CC50/EC50
Summary of the method: (§2)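 Antiviral pairings were EV71 in RD cells, CVB5 in HepG2 cells and ADV7 in HeLa cells. Compounds were added […], and total infectivity was read by crystal violet staining. EC50 is the concentration that cut viral replication by 50%. CC50 came from MTT relative to 0.1% DMSO mock control. SI = CC50/EC50. Data are from three independent experiments.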

unidentified adenovirus [3] = experiment: Antiviral activity against Adenovirus type 7 infected in human HeLa cells assessed as inhibition of virus-induced cytopathogenicity after 48 hrs by crystal violet staining method; format: functional, organism-based; settings: for EC50: unidentified adenovirus, type 7, HeLa, 48 h
Summary of the method: (§3)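 Virus–cell pairings were EV71 in RD, CVB5 in HepG2, ADV7 in HeLa and influenza A H1N1 in MDCK. Compounds were added […], and total infectivity was read by crystal violet staining. EC50 is the concentration reducing viral replication by 50%. Values are mean SD of three independent experiments.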

Enterovirus [4] = experiment: Antiviral activity against Enterovirus 71 infected in human rhabdomyosarcoma cells assessed as inhibition of virus-induced cytopathogenicity after 48 hrs by crystal violet staining method; format: functional, organism-based; settings: for EC50: Enterovirus, 71, 48 h; summary of the method: as §3
[5] = Selectivity index, ratio of CC50 for human rhabdomyosarcoma cells to EC50 for Enterovirus 71 infected in human rhabdomyosarcoma cells; format: toxicity; settings: read-out: Ratio CC50/EC50; summary of the method: as §2
Influenza A virus [6] = experiment: Antiviral activity against influenza A virus H1N1 infected in dog MDCK cells assessed as inhibition of virus-induced cytopathogenicity after 48 hrs by crystal violet staining method; format: functional, organism-based; summary of the method: as §3
[7] = Selectivity index, ratio of CC50 for human HeLa cells to EC50 for Adenovirus type 7 infected in human HeLa cells; format: toxicity, cell-based; settings: read-out: Ratio CC50/EC50; summary of the method: as §2
[8] = Cytotoxicity against human HeLa cells after 72 hrs by MTT assay; format: cell-based; summary of the method: as §1
Coxsackievirus B5 [9] = experiment: Antiviral activity against Coxsackievirus B5 infected in human HepG2 cells assessed as inhibition of virus-induced cytopathogenicity after 48 hrs by crystal violet staining method; format: functional, organism-based; settings: for EC50: Enterovirus B, HepG2, 48 h; summary of the method: as §3
[10] = Cytotoxicity against human rhabdomyosarcoma cells after 72 hrs by MTT assay; format: cell-based, Rhabdomyosarcoma cell; summary of the method: as §1
Coxsackievirus B5 [11] = experiment: Antiviral activity against Coxsackievirus B5 infected in human HepG2 cells assessed as inhibition of virus-induced cytopathogenicity at 32 ug/ml after 48 hrs by crystal violet staining method; format: functional; settings: for inhibition at 32 µg/mL: Enterovirus B, HepG2, 48 h
Summary of the method: (§4)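 Single-concentration screen with these pairings: RD/EV71, HepG2/CVB5, HeLa/ADV7, MDCK/H1N1. Cells were infected and kept 48 h in the presence of compound at one fixed concentration; some EV71 tests used the lower level. Inhibition of virus proliferation was read by crystal violet staining.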

unidentified adenovirus [12] = experiment: Antiviral activity against Adenovirus type 7 infected in human HeLa cells assessed as inhibition of virus-induced cytopathogenicity at 32 ug/ml after 48 hrs by crystal violet staining method; format: functional; settings: for inhibition at 32 µg/mL: type 7, HeLa; summary of the method: as §4
Influenza A virus [13] = experiment: Antiviral activity against influenza A virus H1N1 infected in dog MDCK cells assessed as inhibition of virus-induced cytopathogenicity at 32 ug/ml after 48 hrs by crystal violet staining method; format: functional, organism-based; summary of the method: as §4
Enterovirus [14] = experiment: Antiviral activity against Enterovirus 71 infected in human rhabdomyosarcoma cells assessed as inhibition of virus-induced cytopathogenicity at 32 ug/ml after 48 hrs by crystal violet staining method; format: functional; settings: for inhibition at 32 µg/mL: Enterovirus, 71, 48 h; summary of the method: as §4

SMILES	CC50 at 72 h [1] [µg/mL]	selectivity ratio [2]	EC50 (unidentified adenovirus [3]) [µg/mL]	EC50 (Enterovirus [4]) [µg/mL]	selectivity ratio [5]	inhibition (INH) (Influenza A virus [6]) [%]	selectivity ratio [7]	CC50 at 72 h [8] [µg/mL]	EC50 (Coxsackievirus B5 [9]) [µg/mL]	CC50 at 72 h [10] [µg/mL]	inhibition (Influenza A virus [13])	inhibition (Coxsackievirus B5 [11])	inhibition (INH) (unidentified adenovirus [3]) [%]	inhibition (unidentified adenovirus [12])	inhibition (INH) (Enterovirus [4]) [%]	inhibition (Enterovirus [14])	inhibition (INH) (Coxsackievirus B5 [9]) [%]	further results
Nc1sc2c(c1-c1nc3cc(Cl)ccc3s1)CCC2	67.8 (≈ 221 µM)	10.4	9.8 (≈ 31.9 µM)	1.2 (≈ 3.91 µM)	46.9	<50	7.6	75.1 (≈ 245 µM)	6.4 (≈ 20.9 µM)	59.1 (≈ 193 µM)								inhibition (unidentified adenovirus [3]): Dose-dependent effect; inhibition (Enterovirus [4]): Dose-dependent effect; inhibition (Coxsackievirus B5 [9]): Dose-dependent effect
Oc1ccccc1/C=N/c1sc2c(c1-c1nc3ccccc3s1)CCC2	156 (≈ 414 µM)	13.8	17.4 (≈ 46.2 µM)	7.9 (≈ 21 µM)	12.6	<50	9.6	168 (≈ 446 µM)	11.1 (≈ 29.5 µM)	100 (≈ 266 µM)	Active							inhibition at 32 µg/mL (Coxsackievirus B5 [11]): 60%; inhibition at 32 µg/mL (unidentified adenovirus [12]): 60%; inhibition at 32 µg/mL (Enterovirus [14]): 50%
Fc1ccc(/C=N/c2sc3c(c2-c2nc4ccccc4s2)CCC3)cc1	302 (≈ 799 µM)	19.4				<50		372 (≈ 984 µM)	15.5 (≈ 41 µM)	290 (≈ 765 µM)	Active	Active	<50	Active	<50	Active		
O=[N+]([O-])c1ccccc1/C=N/c1sc2c(c1-c1nc3ccccc3s1)CCCC2	393 (≈ 937 µM)	35				<50		369 (≈ 880 µM)	11.2 (≈ 26.7 µM)	255 (≈ 609 µM)	Active	Active	<50	Active	<50	Active		
NC(=O)c1ncn([C@@H]2O[C@H](CO)[C@@H](O)[C@H]2O)n1 [RIBAVIRIN]	> 500	> 20	27.8 (≈ 114 µM)	49.2 (≈ 201 µM)	> 10		> 15	> 500	22.3 (≈ 91.3 µM)	> 500								
C(=N\c1sc2c(c1-c1nc3ccccc3s1)CCCC2)/c1ccc2c(c1)OCO2	329 (≈ 787 µM)			32.6 (≈ 77.9 µM)	9.1	<50		568 (≈ 1360 µM)		299 (≈ 714 µM)	Active	Active	<50	Active		Active	<50	
C(=N\c1sc2c(c1-c1nc3ccccc3s1)CCCC2)/c1ccccc1	308 (≈ 821 µM)	9.3	12.5 (≈ 33.4 µM)	14.2 (≈ 37.9 µM)	4.9	<50	26.5	333 (≈ 890 µM)	32.9 (≈ 87.8 µM)	71.1 (≈ 190 µM)	Active							inhibition at 32 µg/mL (Coxsackievirus B5 [11]): 60%; inhibition at 32 µg/mL (unidentified adenovirus [12]): 60%; inhibition at 32 µg/mL (Enterovirus [14]): 60%
Nc1sc2c(c1-c1nc3cc(Cl)ccc3s1)CCCC2	93.7 (≈ 292 µM)	26.7	5 (≈ 15.6 µM)	1.3 (≈ 4.05 µM)	33.7	<50	20.9	107 (≈ 333 µM)	3.5 (≈ 10.9 µM)	43.5 (≈ 136 µM)								inhibition (unidentified adenovirus [3]): Dose-dependent effect; inhibition (Enterovirus [4]): Dose-dependent effect; inhibition (Coxsackievirus B5 [9]): Dose-dependent effect
C(=C\c1ccccc1)/C=N/c1sc2c(c1-c1nc3ccccc3s1)CCCC2	467 (≈ 1170 µM)	31.6				<50		389 (≈ 971 µM)	14.7 (≈ 36.7 µM)	207 (≈ 517 µM)	Active	Active	<50	Active	<50	Active		
Oc1ccccc1/C=N/c1sc2c(c1-c1nc3cc(Cl)ccc3s1)CCC2	210 (≈ 511 µM)			13.9 (≈ 33.8 µM)	19.2	<50		251 (≈ 610 µM)		269 (≈ 655 µM)	Active	Active	<50	Active		Active	<50	
Clc1ccccc1/C=N/c1sc2c(c1-c1nc3ccccc3s1)CCCC2	370 (≈ 904 µM)					<50		407 (≈ 996 µM)		332 (≈ 811 µM)	Active	Active	<50	Active	<50	Active	<50	
Nc1sc2c(c1-c1nc3ccccc3s1)CCCC2	163 (≈ 570 µM)	11.9		14.1 (≈ 49.2 µM)	17.8	<50		475 (≈ 1660 µM)	14.5 (≈ 50.6 µM)	253 (≈ 883 µM)			<50					
C(=N\c1sc2c(c1-c1nc3ccccc3s1)CCC2)/c1ccc2c(c1)OCO2	356 (≈ 881 µM)					<50		449 (≈ 1110 µM)		310 (≈ 766 µM)	Active	Active	<50	Active	<50	Active	<50	

From ChEMBL document CHEMBL2417493, “Novel cycloalkylthiophene-imine derivatives bearing benzothiazole scaffold: synthesis, characterization and antiviral activity evaluation” (Bioorg Med Chem Lett, 2013)
